In ChEMBL document CHEMBL3085663, “Hypoxia-targeting carbonic anhydrase IX inhibitors by a new series of nitroimidazole-sulfonamides/sulfamides/sulfamates” (J Med Chem, 2013):
The source made the active and inactive calls. No cut-off for these calls is given here.

Tests used:
Carbonic anhydrase 9 = Carbonic anhydrase 9 (Homo sapiens, UniProt Q16790); test: Inhibition of recombinant human catalytic domain of carbonic anhydrase-9 preincubated for 15 mins by stopped-flow CO2 hydration assay
HT-29 [1] = test: Antitumor activity against human HT-29 cells xenografted in NMRI-nu mouse assessed as tumor growth inhibition at 5 mg/kg, iv administered on day 3 for 3 weeks; type: functional, organism-based; parameters: dose 5 mg/kg
How it was run: (§1)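 HT-29 cells in Matrigel were injected s.c. into the lateral flank of adult NMRI-nu mice (28−32 g). Dosing started at a tumour volume of 250 mm³ and was given i.v. One arm received 10 mg/kg daily for 3 days in 0.9% NaCl with 1% DMSO via the lateral tail vein. The other arm received 5 mg/kg at day 3. The schedule was repeated over 3 weeks. Read-out was time to reach 4× starting tumour volume against vehicle.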

HT-29 [2] = test: Antitumor activity against human HT-29 cells xenografted in NMRI-nu mouse assessed as time to reach 4x starting volume of tumor at 5 mg/kg, iv administered on day 3 for 3 weeks (reference value: 14.07 days); type: functional; how it was run: as §1
Mus musculus [3] = test: Toxicity in NMRI-nu mouse xenografted with HT-29 cells assessed as body weight loss at 5 mg/kg, iv administered on day 3 for 3 weeks; type: organism-based; parameters: dose 5 mg/kg, route intravenous; conditions: in vivo, 504 h
HT-29 [4] = test: Reduction in hypoxia-induced extracellular acidosis in human HT-29 cells at 1 mM after 24 hrs; type: functional, cell-based
How it was run: (§2)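 Exponentially growing HT-29 or HeLa cells were cultured in DMEM with 10% FBS, under hypoxia (0.2% O₂, 5% CO₂, balance N₂) or normoxia (20% O₂, 5% CO₂). Compounds were added in medium with 1% DMSO at final 0.1 or 1 mM. Medium pH was measured before and immediately after incubation, reported as ΔpHe, as mean ± SD of at least three independent experiments.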

HeLa [5] = test: Reduction in hypoxia-induced extracellular acidosis in human HeLa cells at 1 mM after 24 hrs; type: functional, cell-based; how it was run: as §2
HT-29 [6] = test: Antitumor activity against human HT-29 cells xenografted in NMRI-nu mouse assessed as tumor growth inhibition at 10 mg/kg, iv administered 3 days per week for 3 weeks; type: functional, organism-based; parameters: dose 10 mg/kg; how it was run: as §1
HeLa [7] = test: Reduction in hypoxia-induced extracellular acidosis in human HeLa cells after 24 hrs; type: functional, cell-based; how it was run: as §2
HT-29 [8] = test: Reduction in hypoxia-induced extracellular acidosis in human HT-29 cells after 24 hrs; type: functional, cell-based; how it was run: as §2
HT-29 [9] = test: Antitumor activity against human HT-29 cells xenografted in NMRI-nu mouse assessed as time to reach 4x starting volume of tumor at 10 mg/kg, iv administered 3 days per week for 3 weeks (reference value: 14.07 days); type: functional; how it was run: as §1
Mus musculus [10] = test: Toxicity in NMRI-nu mouse xenografted with HT-29 cells assessed as body weight loss at 10 mg/kg, iv administered 3 days per week for 3 weeks; type: organism-based; parameters: dose 10 mg/kg, route intravenous; conditions: in vivo
Carbonic anhydrase 2 = Carbonic anhydrase 2 (Homo sapiens, UniProt P00918); test: Inhibition of full length human cytosolic carbonic anhydrase-2 preincubated for 15 mins by stopped-flow CO2 hydration assay
Carbonic anhydrase 1 = Carbonic anhydrase 1 (Homo sapiens, UniProt P00915); test: Inhibition of full length human cytosolic carbonic anhydrase-1 preincubated for 15 mins by stopped-flow CO2 hydration assay
Carbonic anhydrase 1, sequence (P00915 whole entry, the tested form may be a part): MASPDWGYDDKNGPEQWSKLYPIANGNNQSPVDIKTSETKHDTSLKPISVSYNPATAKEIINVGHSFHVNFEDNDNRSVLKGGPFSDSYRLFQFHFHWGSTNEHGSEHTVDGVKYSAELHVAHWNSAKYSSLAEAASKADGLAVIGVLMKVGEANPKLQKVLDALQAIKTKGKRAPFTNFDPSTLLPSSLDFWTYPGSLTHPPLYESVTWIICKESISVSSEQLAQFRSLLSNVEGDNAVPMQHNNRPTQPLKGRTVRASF

Carbonic anhydrase 12 = Carbonic anhydrase 12 (Homo sapiens, UniProt O43570); test: Inhibition of recombinant human catalytic domain of carbonic anhydrase-12 preincubated for 15 mins by stopped-flow CO2 hydration assay
Carbonic anhydrase 12, sequence (O43570 whole entry, the tested form may be a part): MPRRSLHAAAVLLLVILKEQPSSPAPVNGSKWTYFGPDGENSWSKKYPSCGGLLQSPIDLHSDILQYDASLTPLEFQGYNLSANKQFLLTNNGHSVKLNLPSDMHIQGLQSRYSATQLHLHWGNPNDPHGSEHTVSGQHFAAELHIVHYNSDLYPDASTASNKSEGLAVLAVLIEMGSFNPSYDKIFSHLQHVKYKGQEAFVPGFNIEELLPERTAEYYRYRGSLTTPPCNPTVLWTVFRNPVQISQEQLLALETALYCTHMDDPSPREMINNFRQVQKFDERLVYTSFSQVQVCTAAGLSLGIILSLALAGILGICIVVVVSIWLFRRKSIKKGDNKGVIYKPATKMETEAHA

HeLa [11] = test: Reduction in hypoxia-induced extracellular acidosis in human HeLa cells at 0.1 to 1 mM after 24 hrs; type: functional, cell-based; how it was run: as §2

SMILES	Ki (Carbonic anhydrase 9)	Activity (HT-29 [4])	Activity (HeLa [5])	other results
Cc1ncc([N+](=O)[O-])n1CCNC(=S)NCc1ccc(S(N)(=O)=O)cc1	7.2 nM			
COc1cccc2c1C(=O)c1c(O)c3c(c(O)c1C2=O)C[C@@](O)(C(=O)CO)C[C@@H]3O[C@H]1C[C@H](N)[C@H](O)[C@H](C)O1 [DOXORUBICIN]				TGI (HT-29 [1]): Active; Time (HT-29 [2]): 23.39 days; Activity (Mus musculus [3]): Non-toxic
Cc1ncc([N+](=O)[O-])n1CCOS(N)(=O)=O		Active	Active	
Cc1ncc([N+](=O)[O-])n1CCNS(N)(=O)=O [DTP-348]		Active	Active	TGI (HT-29 [6]): Active; Activity (HeLa [7]): Dose-dependent effect; Activity (HT-29 [8]): Dose-dependent effect; Time (HT-29 [9]): 25.43 days; Activity (Mus musculus [10]): Non-toxic
Cc1nccn1CCCNS(N)(=O)=O	21 nM			
NS(=O)(=O)c1ccc(CCNC(=O)Cn2ccnc2[N+](=O)[O-])cc1	8 nM			
CS(=O)(=O)NCCn1ccnc1[N+](=O)[O-]	> 20000 nM			Ki (Carbonic anhydrase 2): > 20000 nM; Ki (Carbonic anhydrase 1): > 20000 nM; Ki (Carbonic anhydrase 12): > 20000 nM
NS(=O)(=O)NCCn1ccnc1[N+](=O)[O-]	41 nM			
Cc1ncc([N+](=O)[O-])n1CCNC(=S)NCCc1ccc(S(N)(=O)=O)cc1	8.3 nM	Active	Active	Activity (HeLa [11]): Active
Cc1ncc([N+](=O)[O-])n1CCNC(=S)Nc1ccc(S(N)(=O)=O)cc1	7.3 nM	Active	Active	
Cc1ncc([N+](=O)[O-])n1CCNS(C)(=O)=O	> 20000 nM			Ki (Carbonic anhydrase 2): > 20000 nM; Ki (Carbonic anhydrase 1): > 20000 nM; Ki (Carbonic anhydrase 12): > 20000 nM
